Data published in ChEMBL document CHEMBL1139946, “1-Aryl-4,6-dihydropyrazolo[4,3-d][1]benzazepin-5(1H)-ones: a new class of antiproliferative agents with selectivity for human leukemia and breast cancer cell lines” (Eur J Med Chem, 2007).

How the values were obtained:
[1] = molecular target: T1, Ephrin type-B receptor 4 (Homo sapiens) (UniProt P54760); assay: Inhibition of EphB4 at 10 uM
T1 sequence (whole entry): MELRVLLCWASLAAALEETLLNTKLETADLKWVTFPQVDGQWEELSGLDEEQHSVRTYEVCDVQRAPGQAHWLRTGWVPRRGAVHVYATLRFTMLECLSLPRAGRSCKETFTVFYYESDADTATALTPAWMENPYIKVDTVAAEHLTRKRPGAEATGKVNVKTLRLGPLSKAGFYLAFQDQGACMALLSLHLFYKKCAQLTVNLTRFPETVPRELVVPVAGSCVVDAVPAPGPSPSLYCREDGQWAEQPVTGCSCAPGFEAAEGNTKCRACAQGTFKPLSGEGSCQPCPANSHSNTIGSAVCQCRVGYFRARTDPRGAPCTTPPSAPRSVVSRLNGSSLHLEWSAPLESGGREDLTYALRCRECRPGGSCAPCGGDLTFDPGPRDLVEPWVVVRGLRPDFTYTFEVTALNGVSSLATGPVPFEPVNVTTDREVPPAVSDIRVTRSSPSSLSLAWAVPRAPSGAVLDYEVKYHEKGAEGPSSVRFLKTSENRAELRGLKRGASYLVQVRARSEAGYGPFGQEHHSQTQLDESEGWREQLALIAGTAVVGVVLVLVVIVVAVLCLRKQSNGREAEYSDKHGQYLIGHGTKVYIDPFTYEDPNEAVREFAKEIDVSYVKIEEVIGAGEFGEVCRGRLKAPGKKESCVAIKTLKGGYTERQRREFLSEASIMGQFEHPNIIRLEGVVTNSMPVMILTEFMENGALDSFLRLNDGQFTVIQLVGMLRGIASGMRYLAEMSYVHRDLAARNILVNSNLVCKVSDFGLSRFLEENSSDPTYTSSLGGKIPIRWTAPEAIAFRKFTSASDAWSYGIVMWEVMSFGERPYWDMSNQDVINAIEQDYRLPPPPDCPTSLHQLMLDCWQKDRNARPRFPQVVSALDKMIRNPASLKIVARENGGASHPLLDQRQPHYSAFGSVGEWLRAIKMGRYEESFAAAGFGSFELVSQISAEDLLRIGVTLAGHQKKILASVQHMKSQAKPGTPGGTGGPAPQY

[2] = molecular target: Focal adhesion kinase 1 (Homo sapiens) (UniProt Q05397); assay: Inhibition of FAK at 10 uM
Chain of Focal adhesion kinase 1 (Homo sapiens) (Q05397 2-1052 limits assumed): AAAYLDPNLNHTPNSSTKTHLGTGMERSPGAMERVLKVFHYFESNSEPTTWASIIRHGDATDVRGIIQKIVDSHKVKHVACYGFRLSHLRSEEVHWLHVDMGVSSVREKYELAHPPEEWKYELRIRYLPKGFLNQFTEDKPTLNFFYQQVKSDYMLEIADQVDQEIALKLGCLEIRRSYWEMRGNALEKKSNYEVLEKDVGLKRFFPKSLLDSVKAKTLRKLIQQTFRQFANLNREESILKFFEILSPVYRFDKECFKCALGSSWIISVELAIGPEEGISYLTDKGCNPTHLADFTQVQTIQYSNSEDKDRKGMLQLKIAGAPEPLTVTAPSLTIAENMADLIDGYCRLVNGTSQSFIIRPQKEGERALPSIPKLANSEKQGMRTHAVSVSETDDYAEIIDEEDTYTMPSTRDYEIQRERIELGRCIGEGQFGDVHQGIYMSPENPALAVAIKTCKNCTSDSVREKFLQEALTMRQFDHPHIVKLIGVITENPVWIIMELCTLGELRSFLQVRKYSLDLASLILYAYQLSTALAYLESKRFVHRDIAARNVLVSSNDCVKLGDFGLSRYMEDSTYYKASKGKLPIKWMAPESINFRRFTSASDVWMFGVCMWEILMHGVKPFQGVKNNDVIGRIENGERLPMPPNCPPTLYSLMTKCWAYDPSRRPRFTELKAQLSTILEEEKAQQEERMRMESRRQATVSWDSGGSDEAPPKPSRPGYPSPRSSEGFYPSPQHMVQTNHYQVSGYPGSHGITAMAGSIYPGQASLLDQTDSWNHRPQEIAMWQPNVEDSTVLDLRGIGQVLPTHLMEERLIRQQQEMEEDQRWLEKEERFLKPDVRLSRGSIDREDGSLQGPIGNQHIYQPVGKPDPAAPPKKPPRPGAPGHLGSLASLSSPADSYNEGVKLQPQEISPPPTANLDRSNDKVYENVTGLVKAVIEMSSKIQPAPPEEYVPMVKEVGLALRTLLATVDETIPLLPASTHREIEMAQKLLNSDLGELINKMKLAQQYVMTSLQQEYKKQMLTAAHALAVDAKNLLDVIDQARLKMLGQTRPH

[3] = molecular target: Proto-oncogene tyrosine-protein kinase Src (Homo sapiens) (UniProt P12931); assay: Inhibition of SRC at 10 uM
Chain of Proto-oncogene tyrosine-protein kinase Src (Homo sapiens) (P12931 2-536 limits assumed): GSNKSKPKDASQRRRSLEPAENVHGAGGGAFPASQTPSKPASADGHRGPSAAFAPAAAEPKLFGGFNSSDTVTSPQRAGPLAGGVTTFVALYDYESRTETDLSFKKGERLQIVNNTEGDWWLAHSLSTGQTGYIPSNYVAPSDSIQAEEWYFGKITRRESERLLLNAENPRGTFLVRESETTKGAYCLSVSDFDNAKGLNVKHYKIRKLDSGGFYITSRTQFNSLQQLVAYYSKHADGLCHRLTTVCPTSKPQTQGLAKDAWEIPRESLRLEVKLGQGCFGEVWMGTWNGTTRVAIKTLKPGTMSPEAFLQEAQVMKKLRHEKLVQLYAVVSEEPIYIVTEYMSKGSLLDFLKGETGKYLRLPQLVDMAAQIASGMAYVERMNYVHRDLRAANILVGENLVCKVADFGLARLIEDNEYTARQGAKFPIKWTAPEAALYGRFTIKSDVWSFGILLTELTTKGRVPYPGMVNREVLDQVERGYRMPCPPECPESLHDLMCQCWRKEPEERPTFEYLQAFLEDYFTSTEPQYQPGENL

[4] = molecular target: RAC-alpha serine/threonine-protein kinase (Homo sapiens) (UniProt P31749); assay: Inhibition of AKT1 at 10 uM
Chain of RAC-alpha serine/threonine-protein kinase (Homo sapiens) (P31749 whole entry): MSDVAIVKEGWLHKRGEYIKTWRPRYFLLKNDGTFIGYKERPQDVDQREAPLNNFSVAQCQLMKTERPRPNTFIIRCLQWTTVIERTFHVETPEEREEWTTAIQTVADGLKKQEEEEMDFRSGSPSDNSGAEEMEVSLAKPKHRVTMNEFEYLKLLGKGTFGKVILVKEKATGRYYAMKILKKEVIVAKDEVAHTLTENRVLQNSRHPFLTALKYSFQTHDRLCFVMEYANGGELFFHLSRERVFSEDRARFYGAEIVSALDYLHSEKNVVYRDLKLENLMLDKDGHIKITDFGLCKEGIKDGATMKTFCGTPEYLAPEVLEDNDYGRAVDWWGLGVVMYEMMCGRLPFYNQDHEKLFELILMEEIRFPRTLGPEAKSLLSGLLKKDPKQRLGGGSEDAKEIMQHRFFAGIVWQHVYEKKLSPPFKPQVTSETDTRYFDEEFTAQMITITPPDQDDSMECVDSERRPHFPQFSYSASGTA

Homo sapiens = species on record: Homo sapiens; assay: Inhibition of CDK4/cyclinD1 at 10 uM
[5] = molecular target: Serine/threonine-protein kinase PAK 4 (Homo sapiens) (UniProt O96013); assay: Inhibition of PAK4 at 10 uM
Chain of Serine/threonine-protein kinase PAK 4 (Homo sapiens) (O96013 whole entry, looked up): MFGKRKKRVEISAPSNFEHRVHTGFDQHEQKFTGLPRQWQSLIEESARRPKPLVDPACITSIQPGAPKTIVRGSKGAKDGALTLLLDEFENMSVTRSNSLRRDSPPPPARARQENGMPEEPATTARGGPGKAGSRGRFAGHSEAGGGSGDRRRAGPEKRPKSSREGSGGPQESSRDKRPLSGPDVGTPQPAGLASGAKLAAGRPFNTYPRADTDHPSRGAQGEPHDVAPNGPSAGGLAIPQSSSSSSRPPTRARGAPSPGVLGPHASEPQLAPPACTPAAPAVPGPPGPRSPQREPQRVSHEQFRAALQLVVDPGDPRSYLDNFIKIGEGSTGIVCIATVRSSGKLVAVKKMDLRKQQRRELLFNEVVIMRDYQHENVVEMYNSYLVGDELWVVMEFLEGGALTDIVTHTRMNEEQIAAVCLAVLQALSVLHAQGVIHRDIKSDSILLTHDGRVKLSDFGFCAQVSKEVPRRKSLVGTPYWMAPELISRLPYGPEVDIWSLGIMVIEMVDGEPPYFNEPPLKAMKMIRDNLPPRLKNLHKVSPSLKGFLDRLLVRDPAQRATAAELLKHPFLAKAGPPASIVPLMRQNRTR

[6] = molecular target: Receptor-type tyrosine-protein kinase FLT3 (Homo sapiens, UniProt P36888); assay: Inhibition of FLT3
Chain of Receptor-type tyrosine-protein kinase FLT3 (P36888 whole entry): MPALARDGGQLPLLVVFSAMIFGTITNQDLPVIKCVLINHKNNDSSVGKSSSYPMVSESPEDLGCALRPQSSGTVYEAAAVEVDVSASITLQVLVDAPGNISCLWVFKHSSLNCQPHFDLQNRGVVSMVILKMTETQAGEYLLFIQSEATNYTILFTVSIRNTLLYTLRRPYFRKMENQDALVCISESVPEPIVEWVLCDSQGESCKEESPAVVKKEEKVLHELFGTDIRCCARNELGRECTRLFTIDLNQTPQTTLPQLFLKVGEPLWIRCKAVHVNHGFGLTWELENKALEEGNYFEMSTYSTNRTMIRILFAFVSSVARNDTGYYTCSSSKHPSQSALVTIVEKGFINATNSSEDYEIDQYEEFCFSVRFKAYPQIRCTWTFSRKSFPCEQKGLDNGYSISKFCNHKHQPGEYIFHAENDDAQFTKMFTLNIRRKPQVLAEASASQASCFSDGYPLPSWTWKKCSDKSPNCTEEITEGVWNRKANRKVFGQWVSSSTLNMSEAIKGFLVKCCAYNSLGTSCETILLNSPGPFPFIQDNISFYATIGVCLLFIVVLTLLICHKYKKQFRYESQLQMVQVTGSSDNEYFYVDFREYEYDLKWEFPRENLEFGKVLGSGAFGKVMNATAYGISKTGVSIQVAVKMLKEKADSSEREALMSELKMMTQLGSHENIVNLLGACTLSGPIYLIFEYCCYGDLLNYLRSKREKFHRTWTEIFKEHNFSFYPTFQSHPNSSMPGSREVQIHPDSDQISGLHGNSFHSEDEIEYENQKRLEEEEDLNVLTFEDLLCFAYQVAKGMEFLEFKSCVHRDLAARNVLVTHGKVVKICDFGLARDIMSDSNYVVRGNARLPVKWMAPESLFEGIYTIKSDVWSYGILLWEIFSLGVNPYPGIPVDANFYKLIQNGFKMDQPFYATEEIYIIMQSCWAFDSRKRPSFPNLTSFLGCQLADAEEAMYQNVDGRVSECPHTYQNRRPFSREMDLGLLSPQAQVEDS

K562 = assay: Antitumor activity against human K562 cells after 48 hrs by sulforhodamine B protein assay; assay type: functional; conditions: K562, 48 h
How it was run: (§1)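 Part of the NCI 60-cell-line screen. Compounds tested at five concentrations (10^-8 to 10^-4 M) with continuous exposure for 48 h. Cell growth read by sulforhodamine B protein assay, with percent growth from optical density of treated versus untreated control cultures. GI50 is the concentration giving 50% net growth inhibition.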

MDA-MB-435 = assay: Antitumor activity against human MDA-MB435 cells after 48 hrs by sulforhodamine B protein assay; assay type: functional; conditions: MDA-MB-435, 48 h; how it was run: as §1
[7] = molecular target: Receptor-type tyrosine-protein kinase FLT3 (Homo sapiens) (UniProt P36888); assay: Inhibition of FLT3 at 10 uM
Chain of Receptor-type tyrosine-protein kinase FLT3 (Homo sapiens) (P36888 whole entry): as above

[8] = molecular target: Cyclin-dependent kinase 4 (Homo sapiens, UniProt P11802); assay: Inhibition of CDK4
Chain of Cyclin-dependent kinase 4 (P11802 whole entry): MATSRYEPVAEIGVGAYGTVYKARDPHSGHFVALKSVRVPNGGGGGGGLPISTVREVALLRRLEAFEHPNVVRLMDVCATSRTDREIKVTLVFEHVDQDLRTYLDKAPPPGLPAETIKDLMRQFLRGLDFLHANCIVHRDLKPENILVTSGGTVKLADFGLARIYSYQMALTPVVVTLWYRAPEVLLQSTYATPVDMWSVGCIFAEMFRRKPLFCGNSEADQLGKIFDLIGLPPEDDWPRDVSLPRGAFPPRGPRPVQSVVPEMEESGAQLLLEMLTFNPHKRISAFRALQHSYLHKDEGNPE

[9] = molecular target: Epidermal growth factor receptor (Homo sapiens) (UniProt P00533); assay: Inhibition of EGFR at 10 uM
[10] = molecular target: Vascular endothelial growth factor receptor 3 (Homo sapiens, UniProt P35916); assay: Inhibition of VEGFR3

Row | Compound | inhibition [1] | inhibition [2] | inhibition [3] | inhibition [4] | inhibition (Homo sapiens) | inhibition [5] | IC50 [6] | GI50 (K562) | GI50 (MDA-MB-435) | inhibition [7] | IC50 [8] | inhibition [9] | IC50 [10]
1 | O=C1Cc2cnn(-c3cc(Cl)cc(Cl)c3)c2-c2ccccc2N1 | < 40% | < 40% | < 40% | < 40% | < 40% | < 40% | – | < 0.01 µM | < 0.01 µM | < 40% | – | – | –
2 | COc1ccc(-n2ncc3c2-c2ccccc2NC(=O)C3)cc1 | < 40% | < 40% | < 40% | < 40% | < 40% | < 40% | – | 0.35 µM | 0.025 µM | < 40% | – | – | –
3 | O=C1Cc2cnn(-c3ccc([N+](=O)[O-])cc3)c2-c2ccccc2N1 | < 40% | < 40% | < 40% | < 40% | < 40% | < 40% | – | – | – | < 40% | – | – | –
4 | O=C1Cc2cnn(-c3ccc(C(F)(F)F)cc3)c2-c2ccccc2N1 | < 40% | < 40% | < 40% | < 40% | < 40% | < 40% | – | 12.6 µM | 11.2 µM | < 40% | – | – | –
5 | CC(C)(C)c1ccc(-n2ncc3c2-c2ccccc2NC(=O)C3)cc1 | < 40% | < 40% | < 40% | < 40% | < 40% | < 40% | – | 31.6 µM | 18.6 µM | < 40% | – | – | > 10 µM
6 | O=C1Cc2cnn(-c3ccc(Br)cc3)c2-c2ccccc2N1 | < 40% | < 40% | < 40% | < 40% | < 40% | < 40% | – | 4.07 µM | 1.91 µM | < 40% | – | – | –
7 | Cc1ccc(-n2ncc3c2-c2ccccc2NC(=O)C3)cc1 | < 40% | < 40% | < 40% | < 40% | < 40% | < 40% | – | 1.78 µM | 2.09 µM | < 40% | – | – | –

More lines, now with the values ahead:

Row | inhibition [1] | inhibition [2] | inhibition [3] | inhibition [4] | inhibition (Homo sapiens) | inhibition [5] | IC50 [6] | GI50 (K562) | GI50 (MDA-MB-435) | inhibition [7] | IC50 [8] | inhibition [9] | IC50 [10] | Compound
8 | < 40% | < 40% | < 40% | < 40% | < 40% | < 40% | > 10 µM | – | – | – | – | – | – | O=C1Cc2cnn(-c3ccc(Cl)cc3)c2-c2ccccc2N1
9 | < 40% | < 40% | < 40% | < 40% | > 40% | < 40% | – | – | – | < 40% | > 10 µM | – | – | O=C1Cc2cnn(-c3cccc(Cl)c3)c2-c2ccccc2N1
10 | < 40% | < 40% | < 40% | < 40% | < 40% | < 40% | – | – | – | < 40% | – | – | – | O=C1Cc2cnn(-c3ccc(F)cc3F)c2-c2ccccc2N1
11 | < 40% | < 40% | < 40% | < 40% | < 40% | < 40% | – | – | – | < 40% | – | – | – | O=C1Cc2cnn(-c3ccccc3F)c2-c2ccccc2N1
12 | < 40% | < 40% | < 40% | < 40% | < 40% | < 40% | – | – | – | < 40% | – | – | – | O=C1Cc2cnn(-c3ccccc3Cl)c2-c2ccccc2N1
13 | < 40% | < 40% | < 40% | < 40% | < 40% | < 40% | – | – | – | < 40% | – | < 40% | – | O=C1Cc2cnn(-c3ccccc3)c2-c2ccccc2N1
14 | < 40% | < 40% | < 40% | < 40% | < 40% | < 40% | – | – | – | < 40% | – | – | – | Cc1ccccc1-n1ncc2c1-c1ccccc1NC(=O)C2
15 | < 40% | < 40% | < 40% | < 40% | < 40% | < 40% | – | – | – | < 40% | – | – | – | O=C1Cc2cnn(-c3ccccc3Br)c2-c2ccccc2N1
